{"source": "ChEMBL document CHEMBL1145194", "about": "“A bivalent ligand (KDAN-18) containing delta-antagonist and kappa-agonist pharmacophores bridges delta2 and kappa1 opioid receptor phenotypes” (J Med Chem, 2005)", "key": {"Mus musculus [1]": {"test_system": "Mus musculus", "test": "Ratio of effective dose of compound producing agonistic activity in presence and absence of benzylidenenaltrexone (25 pmol) upon intrathecal administration in mouse tail flick assay", "format": "functional", "in_short": "(§1)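 Intrathecal tail-flick in CD1 mice. BNTX was given i.t. at 25 pmol with a 10 min peak time. Ratio is agonist ED50 with antagonist divided by agonist ED50 alone, taken as significant when its 95% confidence interval is >1.0. For combination dosing, the monovalent pair was coadministered i.t. equimolar.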"}, "Mus musculus [2]": {"test_system": "Mus musculus", "test": "Ratio of effective dose of compound producing agonistic activity in presence and absence of naltriben (50 pmol) upon intrathecal administration in mouse tail flick assay in presence of DN-18", "format": "functional", "in_short": "as §1, with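 “NTB” for “BNTX”, “50” for “25”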"}, "Mus musculus [3]": {"test_system": "Mus musculus", "test": "Ratio of effective dose of compound producing agonistic activity in presence and absence of benzylidenenaltrexone (25 pmol) upon intrathecal administration in mouse tail flick assay in presence of DN-18", "format": "functional", "in_short": "as §1"}, "[4]": {"target": "T1, Opioid receptors; delta & kappa (Homo sapiens, UniProt P41145+P41143)", "test": "Inhibition of [3H]deltorphin II binding to delta and kappa opioid receptors coexpressed in HEK 293 cells", "format": "cell-based", "settings": "hek293"}, "[5]": {"target": "T1, Opioid receptors; delta & kappa", "test": "Inhibition of [3H]U-69593 binding to delta and kappa opioid receptors expressed in HEK 293 cells", "format": "cell-based", "settings": "hek293", "in_short": "(§2)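 Radioligand binding on intact HEK cells with [3H]U69593, using either δ and κ coexpressed in one line or a mixture of HEK cells singly expressing δ or κ. Run alone, with 10 nM NTB, or with 100 nM BNTX.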"}, "[6]": {"target": "T1, Opioid receptors; delta & kappa", "test": "Inhibition of [3H]U-69593 binding to delta and kappa opioid receptors coexpressed in HEK 293 cells", "format": "cell-based", "settings": "hek293", "in_short": "as §2"}, "Mus musculus [7]": {"test_system": "Mus musculus", "test": "Effective dose required for agonistic activity upon intrathecal administration in mouse (n=10) tail flick assay in presence of DN-18", "format": "functional", "in_short": "(§3)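 CD1 mice dosed intrathecally, antinociception by tail-flick. A response counted as positive when latency exceeded control latency plus 3 SD of mean reaction time. ED50 given with 95% confidence limits. For combination dosing, the two monovalent ligands were coadministered i.t. in equimolar ratio.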"}, "Mus musculus [8]": {"test_system": "Mus musculus", "test": "Effective dose required for agonistic activity upon intrathecal administration in mouse (n=10) tail flick assay", "format": "functional", "in_short": "as §3"}, "[9]": {"target": "T1, Opioid receptors; delta & kappa", "test": "Inhibition of [3H]deltorphin II binding to delta and kappa opioid receptors expressed in HEK 293 cells", "format": "cell-based", "settings": "hek293"}, "Mus musculus [10]": {"test_system": "Mus musculus", "test": "Ratio of effective dose of compound producing agonistic activity in presence and absence of naltriben (50 pmol) upon intrathecal administration in mouse tail flick assay", "format": "functional", "in_short": "as §1, with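 “NTB” for “BNTX”, “50” for “25”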"}, "Mus musculus [11]": {"test_system": "Mus musculus", "test": "Ratio of effective dose of compound producing agonistic activity in presence and absence of norbinaltorphimine (2.5 nmol) upon intrathecal administration in mouse tail flick assay"}, "Mus musculus [12]": {"test_system": "Mus musculus", "test": "Ratio of effective dose of compound producing agonistic activity in presence and absence of norbinaltorphimine (2.5 nmol) upon intrathecal administration in mouse tail flick assay in presence of DN-18"}, "Mus musculus [13]": {"test_system": "Mus musculus", "test": "Ratio of effective dose of compound producing agonistic activity in presence and absence of KDN21 upon intrathecal administration in mouse tail flick assay", "format": "functional"}, "Mus musculus [14]": {"test_system": "Mus musculus", "test": "Ratio of effective dose of compound producing agonistic activity in presence and absence of CTOP (5.9 pmol) upon intrathecal administration in mouse tail flick assay", "format": "functional"}, "[15]": {"target": "T1, Opioid receptors; delta & kappa", "test": "Inhibition of [3H]U-69593 binding to delta and kappa opioid receptors expressed in HEK 293 cells with 10 nM naltriben", "format": "cell-based", "settings": "hek293", "in_short": "as §2"}, "[16]": {"target": "T1, Opioid receptors; delta & kappa", "test": "Inhibition of [3H]-U-69,593 binding to delta and kappa opioid receptors co-expressed in HEK 293 cells with 10 nM naltriben", "format": "cell-based", "settings": "hek293", "in_short": "as §2"}, "[17]": {"target": "T1, Opioid receptors; delta & kappa", "test": "Inhibition of [3H]U-69593 binding to delta and kappa opioid receptors expressed in HEK 293 cells with 100 nM benzylidenenaltrexone", "format": "cell-based", "settings": "hek293", "in_short": "as §2"}, "[18]": {"target": "T1, Opioid receptors; delta & kappa", "test": "Inhibition of [3H]-U-69,593 binding to delta and kappa opioid receptors co-expressed in HEK 293 cells with 100 nM benzylidenenaltrexone", "format": "cell-based", "settings": "hek293", "in_short": "as §2"}}}
{"smiles": "CNC(=O)CNC(=O)CNC(=O)CCC(=O)NCC(=O)NCC(=O)Nc1cccc([C@@H](CN2CCCC2)N(C)C(=O)Cc2ccc(Cl)c(Cl)c2)c1", "values": [{"measurement": "ED50 Ratio", "setting": "Mus musculus [1]", "result": 1.3}, {"measurement": "ED50 Ratio", "setting": "Mus musculus [2]", "result": "~1"}, {"measurement": "ED50 Ratio", "setting": "Mus musculus [3]", "result": "~1"}, {"measurement": "Ki", "setting": "[4]", "result": "> 1000", "unit": "nM"}, {"measurement": "Ki", "setting": "[5]", "result": 23.9, "unit": "nM"}, {"measurement": "Ki", "setting": "[6]", "result": 36.2, "unit": "nM"}, {"measurement": "ED50", "setting": "Mus musculus [7]", "result": 0.14, "unit": "nmol/mouse"}, {"measurement": "ED50", "setting": "Mus musculus [8]", "result": 0.11, "unit": "nmol/mouse"}, {"measurement": "Ki", "setting": "[9]", "result": "> 1000", "unit": "nM"}, {"measurement": "ED50 Ratio", "setting": "Mus musculus [10]", "result": 1.5}, {"measurement": "ED50 Ratio", "setting": "Mus musculus [11]", "result": 10.8}, {"measurement": "ED50 Ratio", "setting": "Mus musculus [12]", "result": 44.8}]}
{"smiles": "CNC(=O)CNC(=O)CCC(=O)NCC(=O)Nc1cccc([C@@H](CN2CCCC2)N(C)C(=O)Cc2ccc(Cl)c(Cl)c2)c1", "values": [{"measurement": "ED50 Ratio", "setting": "Mus musculus [1]", "result": 1}, {"measurement": "Ki", "setting": "[4]", "result": 281.2, "unit": "nM"}, {"measurement": "Ki", "setting": "[5]", "result": 6.75, "unit": "nM"}, {"measurement": "Ki", "setting": "[6]", "result": 41.6, "unit": "nM"}, {"measurement": "ED50", "setting": "Mus musculus [8]", "result": 1.4, "unit": "nmol/mouse"}, {"measurement": "Ki", "setting": "[9]", "result": "> 1000", "unit": "nM"}, {"measurement": "ED50 Ratio", "setting": "Mus musculus [10]", "result": 1}, {"measurement": "ED50 Ratio", "setting": "Mus musculus [11]", "result": 11}]}
{"smiles": "CNC(=O)CNC(=O)CCC(=O)NCC(=O)Nc1cccc2c3c([nH]c12)[C@@H]1Oc2c(O)ccc4c2[C@@]12CCN(CC1CC1)[C@H](C4)[C@]2(O)C3", "values": [{"measurement": "Ki", "setting": "[4]", "result": 0.46, "unit": "nM"}, {"measurement": "Ki", "setting": "[5]", "result": "> 1000", "unit": "nM"}, {"measurement": "Ki", "setting": "[6]", "result": "> 1000", "unit": "nM"}, {"measurement": "Ki", "setting": "[9]", "result": 0.15, "unit": "nM"}]}
{"smiles": "CNC(=O)CNC(=O)CNC(=O)CCC(=O)NCC(=O)NCC(=O)Nc1cccc2c3c([nH]c12)[C@@H]1Oc2c(O)ccc4c2[C@@]12CCN(CC1CC1)[C@H](C4)[C@]2(O)C3", "values": [{"measurement": "Ki", "setting": "[4]", "result": 0.91, "unit": "nM"}, {"measurement": "Ki", "setting": "[5]", "result": "> 1000", "unit": "nM"}, {"measurement": "Ki", "setting": "[6]", "result": "> 1000", "unit": "nM"}, {"measurement": "Ki", "setting": "[9]", "result": 1.07, "unit": "nM"}]}
{"smiles": "CN(C(=O)Cc1ccc(Cl)c(Cl)c1)[C@H](CN1CCCC1)c1cccc(NC(=O)CNC(=O)CNC(=O)CCC(=O)NCC(=O)NCC(=O)Nc2cccc3c4c([nH]c23)[C@@H]2Oc3c(O)ccc5c3[C@@]23CCN(CC2CC2)[C@H](C5)[C@]3(O)C4)c1", "values": [{"measurement": "ED50 Ratio", "setting": "Mus musculus [13]", "result": 0.65}, {"measurement": "ED50 Ratio", "setting": "Mus musculus [14]", "result": 0.8}, {"measurement": "ED50 Ratio", "setting": "Mus musculus [1]", "result": 3}, {"measurement": "Ki", "setting": "[4]", "result": 0.008, "unit": "nM"}, {"measurement": "Ki", "setting": "[5]", "result": 2.51, "unit": "nM"}, {"measurement": "Ki", "setting": "[15]", "result": 1.94, "unit": "nM"}, {"measurement": "Ki", "setting": "[16]", "result": 2.34, "unit": "nM"}, {"measurement": "Ki", "setting": "[6]", "result": 0.06, "unit": "nM"}, {"measurement": "Ki", "setting": "[17]", "result": 1.14, "unit": "nM"}, {"measurement": "Ki", "setting": "[18]", "result": 0.19, "unit": "nM"}, {"measurement": "ED50", "setting": "Mus musculus [8]", "result": 0.19, "unit": "nmol/mouse"}, {"measurement": "Ki", "setting": "[9]", "result": 0.52, "unit": "nM"}, {"measurement": "ED50 Ratio", "setting": "Mus musculus [10]", "result": 25.9}, {"measurement": "ED50 Ratio", "setting": "Mus musculus [11]", "result": 39.3}]}
{"smiles": "CN(C(=O)Cc1ccc(Cl)c(Cl)c1)[C@H](CN1CCCC1)c1cccc(NC(=O)CNC(=O)CNC(=O)CCCCC(=O)NCC(=O)NCC(=O)Nc2cccc3c4c([nH]c23)[C@@H]2Oc3c(O)ccc5c3[C@@]23CCN(CC2CC2)[C@H](C5)[C@]3(O)C4)c1", "values": [{"measurement": "ED50 Ratio", "setting": "Mus musculus [1]", "result": 3.4}, {"measurement": "ED50", "setting": "Mus musculus [8]", "result": 0.5, "unit": "nmol/mouse"}, {"measurement": "ED50 Ratio", "setting": "Mus musculus [10]", "result": 2}, {"measurement": "ED50 Ratio", "setting": "Mus musculus [11]", "result": 3.4}]}
{"smiles": "CN(C(=O)Cc1ccc(Cl)c(Cl)c1)[C@H](CN1CCCC1)c1cccc(NC(=O)CNC(=O)CCC(=O)NCC(=O)Nc2cccc3c4c([nH]c23)[C@@H]2Oc3c(O)ccc5c3[C@@]23CCN(CC2CC2)[C@H](C5)[C@]3(O)C4)c1", "values": [{"measurement": "ED50 Ratio", "setting": "Mus musculus [1]", "result": 2.1}, {"measurement": "Ki", "setting": "[4]", "result": 1.23, "unit": "nM"}, {"measurement": "Ki", "setting": "[5]", "result": 1.9, "unit": "nM"}, {"measurement": "Ki", "setting": "[15]", "result": 2.02, "unit": "nM"}, {"measurement": "Ki", "setting": "[16]", "result": 4.06, "unit": "nM"}, {"measurement": "Ki", "setting": "[6]", "result": 1.66, "unit": "nM"}, {"measurement": "Ki", "setting": "[17]", "result": 2.75, "unit": "nM"}, {"measurement": "Ki", "setting": "[18]", "result": 3.79, "unit": "nM"}, {"measurement": "ED50", "setting": "Mus musculus [8]", "result": 0.44, "unit": "nmol/mouse"}, {"measurement": "Ki", "setting": "[9]", "result": 0.43, "unit": "nM"}, {"measurement": "ED50 Ratio", "setting": "Mus musculus [10]", "result": 1.1}, {"measurement": "ED50 Ratio", "setting": "Mus musculus [11]", "result": 33}]}
